Results of several laboratories.
Organism: Acinetobacter baumannii
Read-out: microbial growth

Structure (SMILES)	test	test system	conditions	MIC
CN[C@@H]1[C@H](O[C@H]2[C@H](O[C@H]3[C@H](O)[C@@H](O)[C@H](N=C(N)N)[C@@H](O)[C@@H]3N=C(N)N)O[C@@H](C)[C@]2(O)C=O)O[C@@H](CO)[C@H](O)[C@H]1O	–	ATCC19606	–	> 2000 mg/L
O=C(O)c1ccc(-n2cc(/C=N/Nc3ccc(Br)cc3)c(-c3ccc4ccccc4c3)n2)cc1	–	ATCCBAA1605	–	12.5 mg/L
N=C(N)NN=Cc1ccc(OC/C=C\COc2ccc(C=NNC(=N)N)cc2)cc1	–	ATCC19606	16 h	≤ 51 mg/L
O=C(Nc1ccc2c(c1)OC(F)(F)O2)Nc1ccc(Cl)c(C(F)(F)F)c1	–	DSM30007	–	> 100 µM
N=C(N)c1ccc(OCc2cccc(COc3ccc(C(=N)N)cc3)c2)cc1	broth dilution	ATCC17978	–	> 200 mg/L
CCCCCCC/C=C/C(=O)N1C(=O)/C(=C(\O)C2CCNCC2)C(=O)C1CC(C)C (stereo not shown)	–	ATCC19606	–	50 mg/L
O=C(O)c1ccc(-n2cc(/C=N/Nc3cccc(Cl)c3)c(-c3cccc(F)c3)n2)cc1	–	ATCCBAA1605	–	6.25 mg/L
CC(NCCCCOc1ccc(Cl)c(Cl)c1)c1cc2cc(Br)ccc2[nH]1 (stereo not shown)	broth dilution	ATCC19606	–	32 mg/L
O=C(O)c1ccc(-n2cc(/C=N/Nc3cccc(Br)c3)c(-c3ccc(F)cc3)n2)cc1	–	ATCCBAA1605	–	12.5 mg/L
O=C(Cc1cc(O)c(O)c(O)c1)NCCCCCCCC[P+](c1ccccc1)(c1ccccc1)c1ccccc1.[Br-]	broth dilution	ATCC19606	18 h	> 32 mg/L
CN(C)Cc1ccc2c(N(C)C)c3c(c(O)c2c1)C(=O)C1=C(O)[C@]2(O)C(=O)C(C(N)=O)=C(O)[C@@H](N(C)C)[C@@H]2C[C@@H]1C3	broth dilution	ATCC19606	–	1 mg/L
CCCCCCC/C=C/C(=O)N1C(=O)/C(=C(\O)c2ccc(O)cc2)C(=O)C1CC(C)C (stereo not shown)	–	ATCC19606	–	> 200 mg/L
COc1cccc2c(O)c3c(cc12)C[C@H]1C[C@H]2[C@H](N(C)C)C(O)=C(C(N)=O)C(=O)[C@@]2(O)C(O)=C1C3=O	broth dilution	ATCC19606	–	> 32 mg/L
CCCCCCC/C=C/C(=O)N1C(=O)/C(=C(\O)c2ccc(OCOCCOC)cc2)C(=O)C1CC(C)C (stereo not shown)	–	ATCC19606	–	200 mg/L
CC1(C)S[C@@H]2[C@H](NC(=O)C(C(=O)O)c3ccccc3)C(=O)N2[C@H]1C(=O)O (stereo partly shown)	broth dilution	–	clinical isolate	> 200 µM
CO[C@@H](C(N)=O)[C@H](NC(=O)c1ccc(NC(=O)c2ccc(C#N)cc2)cc1)C(=O)Nc1ccc(C(=O)Nc2ccc(C(=O)Nc3ccc(C(=O)O)cc3)c(O)c2OC(C)C)cc1	–	DSM30008	–	1 mg/L
NC[C@H]1O[C@H](O[C@H]2[C@H](O)[C@@H](O[C@H]3O[C@H](CO)[C@@H](O)[C@H](N)[C@H]3O)[C@H](N)C[C@@H]2N)[C@H](N)C[C@@H]1O	broth dilution	–	clinical isolate	> 200 µM
CCCCCCC/C=C/C(=O)N1C(=O)/C(=C(/C)O)C(=O)C1CCCCN (stereo not shown)	–	ATCC19606	–	> 200 mg/L
NCC[C@H](O)C(=O)N[C@@H]1C[C@H](N)[C@@H](O[C@H]2O[C@H](CN)[C@@H](O)[C@H](O)[C@H]2O)[C@H](O)[C@H]1O[C@H]1O[C@H](CO)[C@@H](O)[C@H](N)[C@H]1O	–	–	–	2 mg/L
NCCCNC1CCCCc2c1[nH]c1ccc(Br)cc21 (stereo not shown)	broth dilution	ATCC19606	–	32 mg/L

Structure (SMILES)	test	test system	conditions	MIC
O=C(CCCCCCCCCC[P+](c1ccccc1)(c1ccccc1)c1ccccc1)Nc1cc(O)c(O)c(O)c1.[Br-]	broth dilution	ATCC19606	18 h	> 32 mg/L
CN(C)c1ccc(O)c2c1C[C@H]1C[C@H]3[C@H](N(C)C)C(O)=C(C(N)=O)C(=O)[C@@]3(O)C(O)=C1C2=O	broth dilution	ATCC19606	–	0.063 mg/L
C[C@@H](O)[C@H]1C(=O)N2C(C(=O)O)=C(S[C@@H]3CN[C@H](C(=O)N(C)C)C3)[C@H](C)[C@H]12	broth dilution	ATCC19606	–	0.5 mg/L
CCCCCCC/C=C/C(=O)N1C(=O)/C(=C(/C)O)C(=O)C1Cc1ccc(OC(C)(C)C)cc1 (stereo not shown)	–	ATCC19606	–	> 200 mg/L
NC[C@@H]1O[C@H](O[C@H]2[C@@H](O)[C@H](O[C@@H]3[C@@H](O)[C@H](N)C[C@H](N)[C@H]3O[C@H]3O[C@H](CO)[C@@H](O)[C@H](O)[C@H]3N)O[C@@H]2CO)[C@H](N)[C@@H](O)[C@@H]1O	–	–	–	2 to 4 mg/L
O=C(CCc1cc(O)c(O)c(O)c1)NCCCCCCCC[P+](c1ccccc1)(c1ccccc1)c1ccccc1.[Br-]	broth dilution	ATCC19606	18 h	> 32 mg/L
CN(C)[C@@H]1C(O)=C(C(N)=O)C(=O)[C@@]2(O)C(O)=C3C(=O)c4c(O)c(N)nc(F)c4C[C@H]3C[C@@H]12.Cl.Cl	broth dilution	ATCC19606	–	0.5 mg/L
O=C(CCCCCC[P+](c1ccccc1)(c1ccccc1)c1ccccc1)Nc1ccc(O)c(O)c1.[Br-]	broth dilution	ATCC19606	18 h	> 32 mg/L
O=C(Nc1ccc([N+](=O)[O-])cc1F)c1ccccc1O	broth dilution	BAA1605	–	> 64 mg/L
CN(C)[C@@H]1C(O)=C(C(N)=O)C(=O)[C@@]2(O)C(O)=C3C(=O)c4c(O)cnc(-c5ccccc5)c4C[C@H]3C[C@@H]12.Cl.Cl	broth dilution	ATCC19606	–	0.125 mg/L
CN(C)[C@@H]1C(O)=C(C(N)=O)C(=O)[C@@]2(O)C(O)=C3C(=O)c4c(cc5ccc(-c6ccccc6)cc5c4O)C[C@H]3C[C@@H]12	broth dilution	ATCC19606	–	32 mg/L
C/C(=C\c1ccc(O)cc1)C(=O)Nc1ccc(C(=O)N[C@@H](CC(N)=O)C(=O)Nc2ccc(C(=O)Nc3ccc(C(=O)Nc4ccc(C(=O)O)cc4)c(O)c3OC(C)C)cc2)cc1	–	DSM30008	–	0.25 mg/L
N=C(N)c1ccc(OCCC(CCOc2ccc(C(=N)N)cc2)c2ccccc2)cc1 (stereo not shown)	broth dilution	ATCC17978	–	> 200 mg/L
CCCCCCC/C=C/C(=O)N1C(=O)/C(=C(\O)CCCC)C(=O)C1CC(C)C (stereo not shown)	–	ATCC19606	–	200 mg/L
C[C@H]1COc2c(N3CCN(C)CC3)c(F)cc3c(=O)c(C(=O)O)cn1c23	broth dilution	ATCC19606	–	≤ 0.125 mg/L
CN(Cc1ccc2cc3c(c(O)c2c1)C(=O)C1=C(O)[C@]2(O)C(=O)C(C(N)=O)=C(O)[C@@H](N(C)C)[C@@H]2C[C@@H]1C3)c1ccccc1	broth dilution	ATCC19606	–	32 mg/L
CN(C)c1cc(CNCC(C)(C)C)c(O)c2c1C[C@H]1C[C@H]3[C@H](N(C)C)C(O)=C(C(N)=O)C(=O)[C@@]3(O)C(O)=C1C2=O	broth dilution	ATCC19606	–	1 mg/L
O=C(O)c1ccc(-n2cc(/C=N/Nc3cccc(F)c3)c(-c3ccc4ccccc4c3)n2)cc1	–	ATCCBAA1605	–	25 mg/L
N=C(N)c1cccc(OCc2ccc(COc3cccc(C(=N)N)c3)cc2)c1	broth dilution	ATCC17978	–	> 200 mg/L
COc1ncc(O)c2c1C[C@H]1C[C@H]3[C@H](N(C)C)C(O)=C(C(N)=O)C(=O)[C@@]3(O)C(O)=C1C2=O.Cl.Cl	broth dilution	ATCC19606	–	0.5 mg/L
